From ChEMBL document CHEMBL3414425, “Synthesis and biological evaluation of new imidazo[2,1-b][1,3,4]thiadiazole-benzimidazole derivatives” (Eur J Med Chem, 2015) come the findings set out here.

≈ marks a conversion by molar mass, not a printed value. Calls of active or inactive are those of the source. The rule behind the calls is not given here.

The subject of data set [1] is Staphylococcus aureus. Briefly: Antibacterial activity against Staphylococcus aureus at 0.5 mg/ml incubated for 18 hrs by well plate technique. The class given is functional. Particulars: for zone of inhibition at 500 µg/mL: read-out: DIZ. The essentials: (§1)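 Bacteria kept on nutrient agar at 37 °C, grown statically in nutrient broth (start ~10-100 cfu/mL) at 37 °C for 18-24 h. Suspensions diluted in saline and spread on nutrient agar, then wells cut with a cork borer. Compound in DMSO at 1 or 0.5 mg/mL added to wells, 37 °C, 18 h. Inhibition zone diameter measured minus DMSO value; triplicate; streptomycin standard.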

Data set [2] relates to Escherichia coli. Kind of data set: Antibacterial activity against Escherichia coli at 0.5 mg/ml incubated for 18 hrs by well plate technique. It is filed as functional. The following applies: for zone of inhibition at 500 µg/mL: read-out: DIZ. The essentials: as §1
The test system of data set [3] is Aspergillus flavus. Briefly: Antifungal activity against Aspergillus flavus at 0.5 mg/ml incubated for 3 days. The class given is functional. Particulars: for zone of inhibition at 500 µg/mL: 72 h, read-out: IZ. The essentials: (§2)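 Well plate method on potato dextrose agar. Fungal stock suspended in distilled water with Tween 80 and swabbed over plates. Samples in DMSO at 1 and 0.5 mg/mL added to wells, incubated 25 °C for 3 days, then scored for inhibition zones; fluconazole standard.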

Data set [4] concerns Pseudomonas aeruginosa. Briefly: Antibacterial activity against Pseudomonas aeruginosa at 1 mg/ml incubated for 18 hrs by well plate technique. It is filed as functional. The following applies: for zone of inhibition at 1000 µg/mL: read-out: DIZ. The essentials: as §1
Data set [5] concerns Candida albicans. Briefly: Antifungal activity against Candida albicans at 0.5 mg/ml incubated for 3 days. It is filed as functional. Particulars: for zone of inhibition at 500 µg/mL: 72 h, read-out: IZ. The essentials:
as §2

Data set [6] has as its system Chrysosporium keratinophilum. Briefly: Antifungal activity against Chrysosporium keratinophilum at 0.5 mg/ml incubated for 3 days. The class given is functional. Particulars: for zone of inhibition at 500 µg/mL: 72 h, read-out: IZ. The essentials:
as §2

Data set [7] deals with Escherichia coli. Kind of data set: Antibacterial activity against Escherichia coli at 1 mg/ml incubated for 18 hrs by well plate technique. It is filed as functional. The following applies: for zone of inhibition at 1000 µg/mL: read-out: DIZ. The essentials: as §1
In data set [8] the test system is Salmonella typhi. Kind of data set: Antibacterial activity against Salmonella typhi at 0.5 mg/ml incubated for 18 hrs by well plate technique. The class given is functional. Particulars: for zone of inhibition at 500 µg/mL: Salmonella enterica, read-out: DIZ. The essentials: (§3)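 Well diffusion on nutrient agar; strains kept on nutrient agar at 37 °C, grown statically in nutrient broth 18-24 h at 37 °C, diluted in saline, 0.1 ml spread per plate. Compounds in DMSO at 1 and 0.5 mg/mL added to cork-bored wells; 18 h at 37 °C. Inhibition zone diameter measured, DMSO value subtracted; triplicate; streptomycin reference.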

A short description of data set [9]: Antioxidant activity assessed as DPPH radical scavenging activity incubated for 10 mins by UV-visible spectrometry. The class given is physicochemical. The essentials: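 DPPH free-radical scavenging; absorbance read at 517 nm against a methanol blank. % scavenging = (A control − A sample)/A control × 100.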
Data set [10] has as its system Chrysosporium keratinophilum. Kind of data set: Antifungal activity against Chrysosporium keratinophilum at 1 mg/ml incubated for 3 days. Particulars: for zone of inhibition at 1000 µg/mL: 72 h, read-out: IZ. The class given is functional. The essentials:
as §2

Data set [11] deals with Candida albicans. Briefly: Antifungal activity against Candida albicans at 1 mg/ml incubated for 3 days. Particulars: for zone of inhibition at 1000 µg/mL: 72 h, read-out: IZ. It is filed as functional. The essentials: as §2
Data set [12] relates to Staphylococcus aureus. Briefly: Antibacterial activity against Staphylococcus aureus at 1 mg/ml incubated for 18 hrs by well plate technique. The following applies: for zone of inhibition at 1000 µg/mL: read-out: DIZ. It is filed as functional. The essentials:
as §1

The test system of data set [13] is Salmonella typhi. Kind of data set: Antibacterial activity against Salmonella typhi at 1 mg/ml incubated for 18 hrs by well plate technique. The class given is functional. The following applies: for zone of inhibition at 1000 µg/mL: Salmonella enterica, read-out: DIZ. The essentials:
as §3

In data set [14] the test system is Aspergillus flavus. Kind of data set: Antifungal activity against Aspergillus flavus at 1 mg/ml incubated for 3 days. The class given is functional. Particulars: for zone of inhibition at 1000 µg/mL: 72 h, read-out: IZ. The essentials: as §2
In data set [15] the test system is Mycobacterium tuberculosis. Briefly: Antitubercular activity against Mycobacterium tuberculosis H37Rv ATCC 27294/XDR-TB incubated for 28 days by agar dilution method. The following applies: 672 h. The class given is functional. The essentials:
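Agar dilution: two-fold dilutions in Middlebrook 7H11 agar with OADC. Inoculum from fresh 7H11/OADC slants adjusted to 1 mg/mL wet weight in 0.05% Tween 80 saline, diluted 10^-2 (~10⁷ cfu/mL); 5 µL spotted per tube. Incubated 37 °C; MIC, lowest concentration fully inhibiting growth, read after 28 days, in triplicate.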

Data set [16] has as its system Pseudomonas aeruginosa. Kind of data set: Antibacterial activity against Pseudomonas aeruginosa at 0.5 mg/ml incubated for 18 hrs by well plate technique. The class given is functional. Particulars: for zone of inhibition at 500 µg/mL: read-out: DIZ. The essentials: as §1
The mark [17] stands for this setting: Salmonella enterica subsp. enterica serovar Typhi.

For the compound `COc1ccc(-c2nc3sc(C)nn3c2-c2nc3cc([N+](=O)[O-])ccc3[nH]2)cc1`, the “diameter of the inhibition zone (DIZ)” value in the data set with Staphylococcus aureus [1], in the data set with Escherichia coli [2], in the data set on Pseudomonas aeruginosa [4], in the data set on Escherichia coli [7], with Salmonella typhi [8] (setting [17]) and in the data set on Staphylococcus aureus [12] was “inactive” each time. Also, the “diameter of the inhibition zone (DIZ)” value in the data set with Salmonella typhi [13] (setting [17]) and in the data set on Pseudomonas aeruginosa [16] was “inactive” each time. Moreover, the zone of inhibition at 500 µg/mL stood at 1 mm in the data set on Aspergillus flavus [3], 1 mm in the data set with Candida albicans [5] and 2 mm in data set [6]. In addition, the “inhibition (INH)” value in [9] came out at 22.6%. Moreover, the zone of inhibition at 1000 µg/mL in data set [10] worked out at 3 mm; in the data set on Candida albicans [11] it was 2 mm; with Aspergillus flavus [14], 2 mm. In addition, in [15], it took 12.5 µg/mL (≈ 30.8 µM) to inhibit growth (MIC).
Take `Cc1ccc(-c2nc3sc(-c4ccc(Cl)cc4)nn3c2-c2nc3cc(Cl)ccc3[nH]2)cc1`: the zone of inhibition at 500 µg/mL in the data set on Staphylococcus aureus [1] was 3 mm; in the data set with Escherichia coli [2], 2 mm; in the data set with Aspergillus flavus [3] it was 2 mm; with Candida albicans [5] it was 3 mm; in [6], 2 mm; with Salmonella typhi [8] it was 2 mm. Further, the zone of inhibition at 500 µg/mL in the data set with Pseudomonas aeruginosa [16] was found to be 3 mm. The zone of inhibition at 1000 µg/mL with Pseudomonas aeruginosa [4] is 4 mm; in the data set with Escherichia coli [7], 4 mm; in [10] it was 3 mm; in the data set on Candida albicans [11] it was 4 mm; in the data set on Staphylococcus aureus [12], 3 mm; in the data set with Salmonella typhi [13] it was 3 mm. Also, the zone of inhibition at 1000 µg/mL with Aspergillus flavus [14] was found to be 3 mm. Moreover, the “inhibition (INH)” value in data set [9] turned out to be 31.9%. Moreover, inhibition of growth in [15] (MIC) required 25 µg/mL (≈ 52.5 µM).
Turning to `Cc1nn2c(-c3nc4cc([N+](=O)[O-])ccc4[nH]3)c(-c3ccc(Cl)cc3)nc2s1`, the zone of inhibition at 500 µg/mL is 7 mm in the data set with Staphylococcus aureus [1], 4 mm in the data set on Escherichia coli [2], 4 mm in the data set with Salmonella typhi [8] and 5 mm with Pseudomonas aeruginosa [16]. Moreover, the “inhibition zone (IZ)” value (in the data set on Aspergillus flavus [3]; in the data set with Candida albicans [5]; in data set [6]; in data set [10]; with Candida albicans [11]; in the data set with Aspergillus flavus [14]) was “inactive” throughout. Besides, the zone of inhibition at 1000 µg/mL in the data set with Pseudomonas aeruginosa [4] was 8 mm; with Escherichia coli [7] it was 6 mm; with Staphylococcus aureus [12], 9 mm; with Salmonella typhi [13], 6 mm. In addition, the “inhibition (INH)” value in data set [9] was 29.8%. The compound further returned an MIC in data set [15] of 50 µg/mL (≈ 122 µM).
In the case of `COc1ccc(-c2nc3sc(-c4ccccc4)nn3c2-c2nc3cc([N+](=O)[O-])ccc3[nH]2)cc1`, the zone of inhibition at 500 µg/mL is 2 mm in the data set with Staphylococcus aureus [1]; 3 mm with Escherichia coli [2]; 1 mm in the data set with Aspergillus flavus [3]; 2 mm in [6]; 3 mm with Salmonella typhi [8]; 3 mm with Pseudomonas aeruginosa [16]. Moreover, the zone of inhibition at 1000 µg/mL in the data set on Pseudomonas aeruginosa [4] was found to be 5 mm; with Escherichia coli [7], 4 mm; in data set [10], 4 mm; with Candida albicans [11], 3 mm; in the data set on Staphylococcus aureus [12], 4 mm; in the data set on Salmonella typhi [13], 6 mm. The zone of inhibition at 1000 µg/mL with Aspergillus flavus [14] amounted to 3 mm. Further, the “inhibition zone (IZ)” value in the data set with Candida albicans [5] is “inactive”. Moreover, the “inhibition (INH)” value in data set [9] is 23.4%. Inhibition of growth in data set [15] (MIC) required 50 µg/mL (≈ 107 µM).
